What was measured:
Homo sapiens [1] = organism: Homo sapiens; test: Selectivity ratio of IC50 for recombinant his6-tagged DPP9 (unknown origin) to IC50 for recombinant his6-tagged DPP4 (unknown origin)
Method in brief: (§1)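 His6-tagged DPP4, DPP8 and DPP9 were expressed in High Five insect cells by baculovirus and purified on Ni-NTA. Activity was followed continuously by fluorescence of AMC released from Ala-Pro-AMC (ex 355/em 460 nm). DPP4 ran at 50 pmol/L enzyme in HEPES pH 7.5 with 0.1 mg/mL BSA; DPP8 and DPP9 ran at pH 8.0. IC50s came from quadruplicate sigmoidal variable-slope fits, and the ratio is the IC50 ratio.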

Dipeptidyl peptidase 9 = Dipeptidyl peptidase 9 (Homo sapiens, UniProt Q86TI2); test: Inhibition of recombinant his6-tagged DPP9 (unknown origin) expressed in baculovirus expression system using Ala-pro-AMC as substrate by fluorometric analysis
Homo sapiens [2] = organism: Homo sapiens; test: Selectivity ratio of IC50 for recombinant his6-tagged DPP8 (unknown origin) to IC50 for recombinant his6-tagged DPP4 (unknown origin); method in brief: as §1
Dipeptidyl peptidase 8 = Dipeptidyl peptidase 8 (Homo sapiens, UniProt Q6V1X1); test: Inhibition of recombinant his6-tagged DPP8 (unknown origin) expressed in baculovirus expression system using Ala-pro-AMC as substrate by fluorometric analysis
Dipeptidyl peptidase 4 = Dipeptidyl peptidase 4 (Homo sapiens, UniProt P27487); test: Inhibition of recombinant his6-tagged DPP4 (unknown origin) expressed in baculovirus expression system using Ala-pro-AMC as substrate by fluorometric analysis
Mus musculus [3] = test: Antidiabetic activity in C57BKS db/db mouse assessed as blood glucose level at 15 mg/kg/day administered for 5 weeks followed by glucose challenge at 6 hrs starvation of post last dose measured at 30 mins by OGTT (reference value: 46.6 +/- 2.2 mmol/L); format: functional
Method in brief: (§2)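 C57BKS db/db mice received 5, 15 or 50 mg/kg/day for 5 weeks. Vehicle was 0.5% methylcellulose at 10 mL/kg/day. In week 5, mice were fasted 6 h and given an oral glucose load of 1.5 g/kg, then blood glucose was recorded over the glucose tolerance test. Data are mean ± SE, compared with Student's t-test.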

Mus musculus [4] = test: Antidiabetic activity in C57BKS db/db mouse assessed as blood glucose level at 15 mg/kg/day administered for 5 weeks followed by glucose challenge at 6 hrs starvation of post last dose measured at 120 mins by OGTT (reference value: 28.1 +/- 1.3 mmol/L); format: functional; method in brief: as §2
Mus musculus [5] = test: Antidiabetic activity in C57BKS db/db mouse assessed as blood glucose level at 15 mg/kg/day administered for 5 weeks followed by glucose challenge at 6 hrs starvation of post last dose measured at 90 mins by OGTT (reference value: 27.2 +/- 1.3 mmol/L); format: functional; method in brief: as §2
Mus musculus [6] = test: Antidiabetic activity in C57BKS db/db mouse assessed as blood glucose level at 15 mg/kg/day administered for 5 weeks followed by glucose challenge at 6 hrs starvation of post last dose measured immediately by OGTT (reference value: 25 +/- 1.2 mmol/L); format: functional; method in brief: as §2
Mus musculus [7] = test: Antidiabetic activity in ICR mouse assessed as decrease in blood glucose AUC (0 to 120 mins) at 30 mg/kg administered for 30 mins prior to glucose challenge measured after 4 hrs by OGTT relative to vehicle-treated control; format: functional; set-up: scale not given: the % may be the effect or the level left
Method in brief: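 ICR mice were fasted 16 h and given one dose in 0.5% methylcellulose vehicle (10 mL/kg). An oral glucose load of 2.5 g/kg followed; methods state 30 min after dosing, the figure legend 4 h.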

Mus musculus [8] = test: Antidiabetic activity in C57BKS db/db mouse assessed as blood glucose level at 15 mg/kg/day administered for 5 weeks followed by glucose challenge at 6 hrs starvation of post last dose measured at 60 mins by OGTT (reference value: 30.2 +/- 1.5 mmol/L); format: functional; method in brief: as §2

Dipeptidyl peptidase 8, sequence (Q6V1X1 whole entry): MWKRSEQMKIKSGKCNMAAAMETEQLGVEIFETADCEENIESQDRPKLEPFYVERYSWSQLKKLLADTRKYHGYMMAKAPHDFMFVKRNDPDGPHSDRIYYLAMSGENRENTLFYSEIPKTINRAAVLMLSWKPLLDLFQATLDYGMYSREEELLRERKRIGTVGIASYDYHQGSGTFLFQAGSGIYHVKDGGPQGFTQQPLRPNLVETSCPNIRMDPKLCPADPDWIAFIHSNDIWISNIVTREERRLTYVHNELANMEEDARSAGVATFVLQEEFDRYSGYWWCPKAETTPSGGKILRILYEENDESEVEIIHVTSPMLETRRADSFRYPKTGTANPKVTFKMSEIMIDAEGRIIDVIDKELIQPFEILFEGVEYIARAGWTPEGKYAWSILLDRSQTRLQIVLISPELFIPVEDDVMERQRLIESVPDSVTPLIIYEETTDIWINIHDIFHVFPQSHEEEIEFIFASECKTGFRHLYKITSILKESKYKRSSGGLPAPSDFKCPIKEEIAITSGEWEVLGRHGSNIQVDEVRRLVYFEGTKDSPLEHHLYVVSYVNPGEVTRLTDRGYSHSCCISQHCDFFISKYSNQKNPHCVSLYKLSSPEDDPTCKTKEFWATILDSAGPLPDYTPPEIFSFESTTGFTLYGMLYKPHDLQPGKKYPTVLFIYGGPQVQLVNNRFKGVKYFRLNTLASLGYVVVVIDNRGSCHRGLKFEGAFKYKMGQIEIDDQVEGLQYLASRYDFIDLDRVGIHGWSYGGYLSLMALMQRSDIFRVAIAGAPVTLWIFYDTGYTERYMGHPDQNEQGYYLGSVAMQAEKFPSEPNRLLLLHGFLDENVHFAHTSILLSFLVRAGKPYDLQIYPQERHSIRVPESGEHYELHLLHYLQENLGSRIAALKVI
Dipeptidyl peptidase 9, sequence (Q86TI2 whole entry): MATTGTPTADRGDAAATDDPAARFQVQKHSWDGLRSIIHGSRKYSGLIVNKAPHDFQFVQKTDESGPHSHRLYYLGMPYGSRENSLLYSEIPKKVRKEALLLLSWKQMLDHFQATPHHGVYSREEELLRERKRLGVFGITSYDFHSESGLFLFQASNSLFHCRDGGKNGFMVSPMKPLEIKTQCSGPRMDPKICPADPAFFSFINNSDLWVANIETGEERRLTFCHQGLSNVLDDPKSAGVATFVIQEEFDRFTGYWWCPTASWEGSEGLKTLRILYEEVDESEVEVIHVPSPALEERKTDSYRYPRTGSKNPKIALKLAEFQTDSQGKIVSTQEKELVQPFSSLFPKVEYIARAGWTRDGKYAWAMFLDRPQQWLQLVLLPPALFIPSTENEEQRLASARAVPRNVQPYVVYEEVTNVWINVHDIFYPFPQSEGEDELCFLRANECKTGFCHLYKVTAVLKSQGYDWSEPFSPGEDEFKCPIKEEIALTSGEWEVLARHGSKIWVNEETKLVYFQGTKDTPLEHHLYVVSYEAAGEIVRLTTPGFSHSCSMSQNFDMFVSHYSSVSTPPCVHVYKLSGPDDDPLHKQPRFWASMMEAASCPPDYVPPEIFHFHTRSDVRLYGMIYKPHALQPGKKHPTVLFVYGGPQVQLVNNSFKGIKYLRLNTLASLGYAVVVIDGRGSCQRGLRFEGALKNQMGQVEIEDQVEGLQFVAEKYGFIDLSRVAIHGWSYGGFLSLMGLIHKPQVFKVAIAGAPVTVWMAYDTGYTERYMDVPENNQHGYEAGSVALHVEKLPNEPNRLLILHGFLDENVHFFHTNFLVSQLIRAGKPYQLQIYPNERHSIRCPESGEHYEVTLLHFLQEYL
Dipeptidyl peptidase 4, sequence (P27487 whole entry): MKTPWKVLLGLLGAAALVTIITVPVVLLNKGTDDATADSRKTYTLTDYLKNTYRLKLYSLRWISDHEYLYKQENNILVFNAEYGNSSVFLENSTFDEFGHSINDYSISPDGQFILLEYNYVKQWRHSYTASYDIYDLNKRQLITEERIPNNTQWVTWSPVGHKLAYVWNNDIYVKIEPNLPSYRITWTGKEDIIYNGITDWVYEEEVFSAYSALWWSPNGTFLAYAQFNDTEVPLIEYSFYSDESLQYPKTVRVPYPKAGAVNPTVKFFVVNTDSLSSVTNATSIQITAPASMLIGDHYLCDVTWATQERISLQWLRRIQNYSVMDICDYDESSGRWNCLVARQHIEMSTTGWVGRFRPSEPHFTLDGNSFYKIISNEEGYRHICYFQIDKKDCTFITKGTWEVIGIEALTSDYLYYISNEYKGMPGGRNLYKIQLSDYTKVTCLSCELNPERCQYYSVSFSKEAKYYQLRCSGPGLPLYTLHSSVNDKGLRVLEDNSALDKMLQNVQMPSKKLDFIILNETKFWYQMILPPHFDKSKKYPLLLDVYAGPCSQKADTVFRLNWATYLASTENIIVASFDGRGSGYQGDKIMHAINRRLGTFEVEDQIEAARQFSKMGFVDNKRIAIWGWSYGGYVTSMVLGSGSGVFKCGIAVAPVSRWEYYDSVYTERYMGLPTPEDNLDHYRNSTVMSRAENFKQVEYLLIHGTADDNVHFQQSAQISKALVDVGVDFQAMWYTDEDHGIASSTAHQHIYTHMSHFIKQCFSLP

N#C[C@@H]1CCCN1C(=O)[C@@H](N)Cc1ccoc1 showed a Ratio IC50 (Homo sapiens [1]) greater than 2.5, an IC50 (Dipeptidyl peptidase 9) greater than 288 µM and a Ratio IC50 (Homo sapiens [2]) greater than 2.5. It also gave an IC50 (Dipeptidyl peptidase 8) greater than 288 µM and an IC50 (Dipeptidyl peptidase 4) of 114 µM.

N#C[C@@H]1CCCN1C(=O)[C@@H](N)Cc1ccccn1 gave an IC50 (Dipeptidyl peptidase 9) of 144 µM and an IC50 (Dipeptidyl peptidase 8) of 125 µM.

For N#C[C@@H]1CCCN1C(=O)CNC12CC3CC(CC(O)(C3)C1)C2 [VILDAGLIPTIN], the Activity (Mus musculus [3]) was 31.3 mmol/L, the Activity (Mus musculus [4]) was 21.4 mmol/L and the Activity (Mus musculus [5]) was 20.7 mmol/L. The Activity (Mus musculus [6]) was 17.9 mmol/L, the Activity (Mus musculus [7]) was 19.9% and the Activity (Mus musculus [8]) was 21 mmol/L.

From ChEMBL document CHEMBL3124820, “Design, synthesis and biological evaluation of hetero-aromatic moieties substituted pyrrole-2-carbonitrile derivatives as dipeptidyl peptidase IV inhibitors” (Eur J Med Chem, 2014)
